The entries come from a sample that favours hits as a whole.
Fibroblast inh = blocks proliferation of human lung fibroblasts | 1.1% of 85,000 active | LL 47 human lung fibroblast viability, ATP luminescence; hits give low values | viability, % at 10 µM;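 active = viability at or below 50% in the single dose screen; inactive = viability above 50%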;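 note: compound exposure lasted 72 h before the ATP readout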
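Assay system: human lung fibroblast line LL 47, low passage. Input: 1,150 fibroblasts seeded per well. Times: overnight cell rest, 72 h compound treatment at 37 °C. Evaluation: % viability of median cell-only signal. Technique: luminescent ATP detection, CellTiter-Glo. Control set: cell-only wells, no compound.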
bCat KO growth = beta-catenin-lacking colon tumor cell growth suppression. HCT116 beta-catenin knockout viability, CellTiter-Glo, 60 h; hits give low values. viability, % at 10 µM. 1.5% of 140,000 active;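 active = viability at or under a set limit, the compound median less 4 SD, cut at about 6% in these data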
HCT116 PTEN-null = suppresses growth of cells with PTEN deletion; 1.2% of 140,000 active; viability, % at 10 µM; HCT116 PTEN-null viability, CellTiter-Glo, 60 h; hits give low values;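 active = viability at or below a set limit, 4 SD under the median of all tested compounds, cut at about 3.7% in these data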;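 note: PTEN knockout HCT116 line with beta catenin targeted HCT116 as companion control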
H69AR growth 86K = blocks growth of human H69AR lung tumor cells; H69AR lung tumor viability, ATP luminescence, 72 h; hits give low values; 6% of 85,000 active; viability, % at 10 µM;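 active = viability at or below 40%; inactive = viability above 40%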;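 note: multidrug resistant small cell line overexpressing MRP-1 efflux transporter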
HUVEC inhibit = human endothelial cell proliferation inhibition. HUVEC proliferation, CellTiter-Glo luminescence, 72 h; hits give low values. viability, % at 10 µM (by protocol). 1.1% of 86,000 active. AID 648;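 active = viability at or below 30%; inactive = viability above 30%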
Each line names hits and unclear results; the compound was inactive in the other large screens.

COc1ccc(-c2oc3ncnc(NCCN4CCOCC4)c3c2-c2ccc(OC)cc2)cc1	H69AR growth 86K 18
O=c1[nH]c(CN2CCc3ccccc3C2)nc2ccccc12	none
O=C1c2cccc3c(N4CCCCC4)ccc(c23)C(=O)N1c1ccc(Cl)cn1	H69AR growth 86K 31.3 (no result: bCat KO growth, HCT116 PTEN-null)
CC(=O)NC(Cc1c[nH]c2ccccc12)C(=O)OCC(=O)Nc1ccc2c(c1)OCO2 (stereo not drawn)	H69AR growth 86K 13
CCOC(=O)c1cnc(SCC(=O)Nc2cc(OC)cc(OC)c2)nc1N	none
CC(C)(C)n1nnnc1C(c1cccs1)N1CCN(c2ccccc2)CC1 (stereo not drawn)	none
CC(=O)OC1CC(C)(C)N(OC(=O)c2ccc(N)cc2)C(C)(C)C1	none
Cc1ccc(OC2=NS(=O)(=O)c3ccccc32)cc1	H69AR growth 86K 30.6
Clc1ccccc1CN(Cc1ccccc1)c1ncnc2nc[nH]c12	H69AR growth 86K 36
CCOC(=O)C1=C(CC)Nc2ccccc2N=C1NC(=O)Cn1cnc2ccccc2c1=O	none
Cc1cc(NC(=O)CSc2nc(-c3cccs3)cc(C(F)(F)F)n2)no1	H69AR growth 86K 29
Cc1ccc(Cl)cc1NC(=O)Cn1cccc1	none
COc1cccc(-c2nc(CS(=O)(=O)CC(=O)Nc3cccc(C)c3C)c(C)o2)c1	H69AR growth 86K 1.5
COc1cc2cc(CN(Cc3nnnn3Cc3ccco3)C3CCCCC3)c(=O)[nH]c2cc1OC	none
Cc1ccc(O)c(/C=N/NC(=O)c2[nH]ncc2Br)c1	none (no result: Fibroblast inh, H69AR growth 86K, HUVEC inhibit)
CCOc1ccc(-n2c(N)c(C(=O)NCc3ccco3)c3nc4ccccc4nc32)cc1	H69AR growth 86K 11.4
CCOc1cc(/C=C2/C(=O)N(c3ccccc3)N=C2C)ccc1OC(=O)c1cccs1	none (no result: Fibroblast inh, H69AR growth 86K, HUVEC inhibit)
Cc1oc(-c2cccc(Cl)c2)nc1CN1CCCC(C(=O)NCc2ccco2)C1 (stereo not drawn)	none
CN1CCN(Cc2cccc(Oc3ccc(Cl)cc3)c2)CC1	none
COC(=O)c1c(NC(=O)c2nc3ccccc3s2)sc2c1CCN(C(C)=O)C2	Fibroblast inh 3.4, HUVEC inhibit 4.2
CCCCCC(=O)N(O)C1CC(=O)N(c2ccccc2)C1=O (stereo not drawn)	H69AR growth 86K 35.0
COC(=O)c1cc(NC(=O)CN2CCOCC2)cc(C(=O)OC)c1	none
COC(=O)c1ccc(C(=O)OC)c(NC(=O)CSc2cccc[n+]2[O-])c1	H69AR growth 86K 2.2
CCOC(=O)c1sc(NC(=O)c2c(C)noc2C)c(C(=O)OCC)c1C	H69AR growth 86K 38 (no result: bCat KO growth, HCT116 PTEN-null)
Cc1cc(C)n(-c2ncnc3sc(C)c(C)c23)n1	none
COc1ccc(/C=C/c2ccncc2)c2ccccc12	H69AR growth 86K 14
CC(C)(C)c1ccc(C2(C)NC(=O)N(CC(=O)c3ccc[nH]3)C2=O)cc1 (stereo not drawn)	H69AR growth 86K 27
COc1ccc(-n2c(=O)cc(N3CCN(Cc4ccccc4)CC3)[nH]c2=O)cc1	none
COc1ccc2c(c1OC)C(=O)N1c3ccccc3N=C(c3ccc([N+](=O)[O-])cc3)CC21 (stereo not drawn)	none (no result: Fibroblast inh, H69AR growth 86K, HUVEC inhibit)
O=C1NC(=S)N(C(=O)c2ccc(F)cc2)/C1=C/c1ccccc1	HCT116 PTEN-null 1.7 (no result: Fibroblast inh, H69AR growth 86K, HUVEC inhibit)
N#CCCCN1C(=O)C(O)(CC(=O)c2ccc3c(c2)OCCO3)c2ccccc21 (stereo not drawn)	none
C=CCSc1nc(Oc2ccccc2)c2sccc2n1	none (no result: Fibroblast inh, H69AR growth 86K, HUVEC inhibit)
O=c1c2c(nc3c(-c4cccc(Br)c4)c[nH]n13)CCCC2	H69AR growth 86K 20.4
Cc1ccc(OCc2nnc(SCC(=O)N3c4ccccc4Sc4ccc(Cl)cc43)o2)cc1	none (no result: Fibroblast inh, H69AR growth 86K, HUVEC inhibit)
COc1cc2c(cc1NC(=S)Nc1cccc3ccccc13)oc1ccccc12	none (no result: Fibroblast inh, H69AR growth 86K, HUVEC inhibit)
O=C(NCCc1c[nH]c2ccc(Cl)cc12)c1cccnc1	none
O=C(CC12CC3CC(CC(C3)C1)C2)N/N=C/c1ccncc1	none (no result: Fibroblast inh, H69AR growth 86K, HUVEC inhibit)
Cc1csc(NC(=O)CSc2nnc(-c3ccc(S(=O)(=O)N4CCCC4)cc3)o2)n1	H69AR growth 86K 33.8
CCOC(=O)c1c(NC(=O)CSc2nnnn2-c2ccc(OC)cc2)sc(C)c1C	H69AR growth 86K 30
CCOC(=O)Cn1c(=O)oc2cc(S(=O)(=O)Nc3cc(OCC)ccc3OCC)ccc21	none
CC(=O)C(C(C)=O)c1c(Cl)c(O)c(O)c2c(C(=O)c3ccccc3)coc12	Fibroblast inh 47.4, H69AR growth 86K 1.6
COc1ccc(C(=O)CN2C(=O)NC3(CCCc4ccccc43)C2=O)cc1OC (stereo not drawn)	none
CC(C)(CO)NC(=O)C(c1ccccc1)c1ccccc1	none
O=C(Nc1cc(N2CCOCC2)ncn1)NC1(C(F)(F)F)Oc2ccccc2O1	H69AR growth 86K 27
CCOC(=O)c1sc2nc(C)cc(C)c2c1N	none
COc1ccc(C(CCNC(C)c2ccccc2)c2ccc(F)cc2)cc1 (stereo not drawn)	bCat KO growth 1.4, HCT116 PTEN-null 1.4 (no result: Fibroblast inh, H69AR growth 86K, HUVEC inhibit)
CCSc1nnc(-c2sc3nnc(-c4ccccc4)c(-c4ccccc4)c3c2N)o1	none (no result: Fibroblast inh, H69AR growth 86K, HUVEC inhibit)
O=S(=O)(/N=C(\Sc1ccc(Cl)cc1)c1ccccc1)c1ccccc1	H69AR growth 86K 38.7
CCCN1C(=O)C(Cc2nc3ccccc3c(=O)n2C)c2ccccc21 (stereo not drawn)	H69AR growth 86K 33.4
COc1ccccc1CN(Cc1cc2cc(C)ccc2[nH]c1=O)Cc1nnnn1Cc1ccco1	H69AR growth 86K 37.7
Cc1ccc(-n2cccc2/C=N/n2cnnc2)cc1Cl	none
Clc1ccc(-c2csc3ncnc(NCCN4CCOCC4)c23)cc1	none

Bioassay records: PubChem, SRMLSC
